# Values joined by “and” are separate entries in the source; they are usually repeats but may differ in a detail not shown here. Equal values may be shown once.
# Test system: HEK-293T
# Assay: Multiplex assay against HEK293T;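 as to Population Tubulin-Different-Phenotype (%): share of the cells with healthy nuclei that show this phenotype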
# Assay type: toxicity, cell-based
# Conditions: human
# How it was run: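 Values for tubulin, mitochondrial-mass and membrane-permeability phenotypes are per cents of cells with healthy nuclei. These cells were identified by CellPathfinder machine-learning gating of live cells that had been stained at seeding with Hoechst33342, BioTracker Green Microtubule Cytoskeleton Dye, MitoTracker Red and Annexin V Alexa Fluor 680 and imaged on a CQ1 microscope at 37°C and 5% CO2 after compound addition. The gating first set Hoechst high-intensity objects apart from normal cells, then split normal cells into healthy, pyknosed or fragmented nuclei, and pyknosed cells into mitotic or apoptotic.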
# [1] = 12 h, 1 µM, compound concentration 1 uM, replicate 1
# [2] = 12 h, 1 µM, compound concentration 1 uM, replicate 2
# [3] = 12 h, 10 µM, compound concentration 10 uM, replicate 1
# [4] = 12 h, 10 µM, compound concentration 10 uM, replicate 2
# [5] = 24 h, 1 µM, compound concentration 1 uM, replicate 1
# [6] = 24 h, 1 µM, compound concentration 1 uM, replicate 2
# [7] = 24 h, 10 µM, compound concentration 10 uM, replicate 1
# [8] = 24 h, 10 µM, compound concentration 10 uM, replicate 2
# [9] = 48 h, 1 µM, compound concentration 1 uM, replicate 1
# [10] = 48 h, 1 µM, compound concentration 1 uM, replicate 2
# [11] = 48 h, 10 µM, compound concentration 10 uM, replicate 1
# [12] = 48 h, 10 µM, compound concentration 10 uM, replicate 2
smiles,measurement,setting,value
CNC(=O)Nc1ccc2c(c1)[C@@]1(CC2)OC(=O)N(CC(=O)N(Cc2ccc(F)cc2)[C@@H](C)C(F)(F)F)C1=O [A-486],Population Apoptotic (%),[1],25%
same,Population Fragmented Nuclei (%),[1],17%
same,Population Healthy Nuclei (%),[1],47%
same,Population Hoechst High Intensity Objects (%),[1],15%
same,Population Membrane Permeable-Phenotype (%),[1],17%
same,Population Mitochondria Different-Phenotype (%),[1],15%
same,Population Mitotic Cells (%),[1],74%
same,Population Normal (%),[1],84%
same,Population Pyknosed Nuclei (%),[1],35%
same,Population Tubulin-Different-Phenotype (%),[1],48%
same,Total Cell Count,[1],632
same,Population Apoptotic (%),[2],12%
same,Population Fragmented Nuclei (%),[2],4%
same,Population Healthy Nuclei (%),[2],82%
same,Population Hoechst High Intensity Objects (%),[2],2%
same,Population Membrane Permeable-Phenotype (%),[2],29%
same,Population Mitochondria Different-Phenotype (%),[2],21%
same,Population Mitotic Cells (%),[2],87%
same,Population Normal (%),[2],97%
same,Population Pyknosed Nuclei (%),[2],13%
same,Population Tubulin-Different-Phenotype (%),[2],88%
same,Total Cell Count,[2],1325
same,Population Apoptotic (%),[3],14%
same,Population Fragmented Nuclei (%),[3],20%
same,Population Healthy Nuclei (%),[3],57%
same,Population Hoechst High Intensity Objects (%),[3],17%
same,Population Membrane Permeable-Phenotype (%),[3],7%
same,Population Mitochondria Different-Phenotype (%),[3],6%
same,Population Mitotic Cells (%),[3],85%
same,Population Normal (%),[3],82%
same,Population Pyknosed Nuclei (%),[3],22%
same,Population Tubulin-Different-Phenotype (%),[3],4%
same,Total Cell Count,[3],510
same,Population Apoptotic (%),[4],5%
same,Population Fragmented Nuclei (%),[4],9%
same,Population Healthy Nuclei (%),[4],85%
same,Population Hoechst High Intensity Objects (%),[4],1%
same,Population Membrane Permeable-Phenotype (%),[4],2%
same,Population Mitochondria Different-Phenotype (%),[4],8%
same,Population Mitotic Cells (%),[4],95%
same,Population Normal (%),[4],98%
same,Population Pyknosed Nuclei (%),[4],4%
same,Population Tubulin-Different-Phenotype (%),[4],13%
same,Total Cell Count,[4],1787
same,Population Apoptotic (%),[5],24%
same,Population Fragmented Nuclei (%),[5],12%
same,Population Healthy Nuclei (%),[5],73%
same,Population Hoechst High Intensity Objects (%),[5],10%
same,Population Membrane Permeable-Phenotype (%),[5],25%
same,Population Mitochondria Different-Phenotype (%),[5],11%
same,Population Mitotic Cells (%),[5],75%
same,Population Normal (%),[5],89%
same,Population Pyknosed Nuclei (%),[5],14%
same,Population Tubulin-Different-Phenotype (%),[5],67%
same,Total Cell Count,[5],669
same,Population Apoptotic (%),[6],6%
same,Population Fragmented Nuclei (%),[6],14%
same,Population Healthy Nuclei (%),[6],79%
same,Population Hoechst High Intensity Objects (%),[6],3%
same,Population Membrane Permeable-Phenotype (%),[6],36%
same,Population Mitochondria Different-Phenotype (%),[6],10%
same,Population Mitotic Cells (%),[6],93%
same,Population Normal (%),[6],96%
same,Population Pyknosed Nuclei (%),[6],5%
same,Population Tubulin-Different-Phenotype (%),[6],89%
same,Total Cell Count,[6],1891
same,Population Apoptotic (%),[7],33%
same,Population Fragmented Nuclei (%),[7],15%
same,Population Healthy Nuclei (%),[7],75%
same,Population Hoechst High Intensity Objects (%),[7],9%
same,Population Membrane Permeable-Phenotype (%),[7],8%
same,Population Mitochondria Different-Phenotype (%),[7],4%
same,Population Mitotic Cells (%),[7],66%
same,Population Normal (%),[7],90%
same,Population Pyknosed Nuclei (%),[7],9%
same,Population Tubulin-Different-Phenotype (%),[7],10%
same,Total Cell Count,[7],551
same,Population Apoptotic (%),[8],7%
same,Population Fragmented Nuclei (%),[8],25%
same,Population Healthy Nuclei (%),[8],72%
same,Population Hoechst High Intensity Objects (%),[8],2%
same,Population Membrane Permeable-Phenotype (%),[8],7%
same,Population Mitochondria Different-Phenotype (%),[8],2%
same,Population Mitotic Cells (%),[8],92%
same,Population Normal (%),[8],97%
same,Population Pyknosed Nuclei (%),[8],1%
same,Population Tubulin-Different-Phenotype (%),[8],13%
same,Total Cell Count,[8],3041
CNCc1ccccc1-c1csc([C@@H](C)Nc2nc(C)nc3cc(OC)c(OC)cc23)c1 [BAY-293],Population Apoptotic (%),[3],19% and 47%
same,Population Fragmented Nuclei (%),[3],20% and 21%
same,Population Healthy Nuclei (%),[3],45% and 17%
same,Population Hoechst High Intensity Objects (%),[3],16% and 22%
same,Population Membrane Permeable-Phenotype (%),[3],29% and 15%
same,Population Mitochondria Different-Phenotype (%),[3],18% and 54%
same,Population Mitotic Cells (%),[3],80% and 52%
same,Population Normal (%),[3],83% and 77%
same,Population Pyknosed Nuclei (%),[3],34% and 61%
same,Population Tubulin-Different-Phenotype (%),[3],80% and 65%
same,Total Cell Count,[3],581 and 619
same,Population Fragmented Nuclei (%),[4],5% and 2%
same,Population Healthy Nuclei (%),[4],80% and 57%
same,Population Hoechst High Intensity Objects (%),[4],3% and 9%
same,Population Membrane Permeable-Phenotype (%),[4],7%
same,Population Mitotic Cells (%),[4],91% and 65%
same,Population Normal (%),[4],96% and 90%
same,Population Pyknosed Nuclei (%),[4],14% and 40%
same,Population Tubulin-Different-Phenotype (%),[4],95% and 92%
same,Total Cell Count,[4],1447 and 918
same,Population Apoptotic (%),[7],55% and 23%
same,Population Fragmented Nuclei (%),[7],28% and 17%
same,Population Hoechst High Intensity Objects (%),[7],25% and 13%
same,Population Membrane Permeable-Phenotype (%),[7],17% and 36%
same,Population Mitochondria Different-Phenotype (%),[7],45% and 16%
same,Population Mitotic Cells (%),[7],44% and 76%
same,Population Normal (%),[7],74% and 86%
same,Population Tubulin-Different-Phenotype (%),[7],59% and 89%
same,Total Cell Count,[7],668 and 627
same,Population Fragmented Nuclei (%),[8],5% and 15%
same,Population Healthy Nuclei (%),[8],46% and 79%
same,Population Mitotic Cells (%),[8],53% and 94%
same,Population Normal (%),[8],89% and 96%
same,Population Tubulin-Different-Phenotype (%),[8],73% and 82%
same,Total Cell Count,[8],918 and 2344
Cc1c[nH]c2nccc(Oc3c(F)cc(Nc4cc(Cl)nc(N)n4)cc3F)c12 [BAY-549],Population Apoptotic (%),[1],37%
same,Population Fragmented Nuclei (%),[1],15%
same,Population Healthy Nuclei (%),[1],32%
same,Population Hoechst High Intensity Objects (%),[1],12%
same,Population Membrane Permeable-Phenotype (%),[1],0%
same,Population Mitochondria Different-Phenotype (%),[1],71%
same,Population Mitotic Cells (%),[1],62%
same,Population Normal (%),[1],87%
same,Population Pyknosed Nuclei (%),[1],52%
same,Population Tubulin-Different-Phenotype (%),[1],31%
same,Total Cell Count,[1],310
same,Population Apoptotic (%),[2],13%
same,Population Fragmented Nuclei (%),[2],7%
same,Population Healthy Nuclei (%),[2],54%
same,Population Hoechst High Intensity Objects (%),[2],4%
same,Population Membrane Permeable-Phenotype (%),[2],8%
same,Population Mitochondria Different-Phenotype (%),[2],8%
same,Population Mitotic Cells (%),[2],86%
same,Population Normal (%),[2],95%
same,Population Pyknosed Nuclei (%),[2],37%
same,Population Tubulin-Different-Phenotype (%),[2],14%
same,Total Cell Count,[2],236
same,Population Apoptotic (%),[3],45%
same,Population Fragmented Nuclei (%),[3],9%
same,Population Healthy Nuclei (%),[3],45%
same,Population Hoechst High Intensity Objects (%),[3],8%
same,Population Mitochondria Different-Phenotype (%),[3],65%
same,Population Mitotic Cells (%),[3],54%
same,Population Normal (%),[3],91%
same,Population Pyknosed Nuclei (%),[3],44%
same,Population Tubulin-Different-Phenotype (%),[3],5%
same,Total Cell Count,[3],370
same,Population Apoptotic (%),[4],16%
same,Population Fragmented Nuclei (%),[4],5%
same,Population Healthy Nuclei (%),[4],42%
same,Population Hoechst High Intensity Objects (%),[4],3%
same,Population Membrane Permeable-Phenotype (%),[4],0%
same,Population Mitochondria Different-Phenotype (%),[4],11%
same,Population Mitotic Cells (%),[4],83%
same,Population Normal (%),[4],96%
same,Population Pyknosed Nuclei (%),[4],52%
same,Population Tubulin-Different-Phenotype (%),[4],1%
same,Total Cell Count,[4],247
same,Population Apoptotic (%),[5],45%
same,Population Fragmented Nuclei (%),[5],14%
same,Population Healthy Nuclei (%),[5],32%
same,Population Hoechst High Intensity Objects (%),[5],10%
same,Population Membrane Permeable-Phenotype (%),[5],2%
same,Population Mitochondria Different-Phenotype (%),[5],47%
same,Population Mitotic Cells (%),[5],54%
same,Population Normal (%),[5],89%
same,Population Pyknosed Nuclei (%),[5],52%
same,Population Tubulin-Different-Phenotype (%),[5],25%
same,Total Cell Count,[5],284
same,Population Apoptotic (%),[6],18%
same,Population Fragmented Nuclei (%),[6],13%
same,Population Healthy Nuclei (%),[6],66%
same,Population Hoechst High Intensity Objects (%),[6],3%
same,Population Membrane Permeable-Phenotype (%),[6],8%
same,Population Mitochondria Different-Phenotype (%),[6],10%
same,Population Mitotic Cells (%),[6],81%
same,Population Normal (%),[6],96%
same,Population Pyknosed Nuclei (%),[6],19%
same,Population Tubulin-Different-Phenotype (%),[6],7%
same,Total Cell Count,[6],255
same,Population Apoptotic (%),[7],48%
same,Population Fragmented Nuclei (%),[7],11%
same,Population Healthy Nuclei (%),[7],41%
same,Population Hoechst High Intensity Objects (%),[7],9%
same,Population Mitochondria Different-Phenotype (%),[7],51%
same,Population Mitotic Cells (%),[7],51%
same,Population Normal (%),[7],90%
same,Population Pyknosed Nuclei (%),[7],46%
same,Population Tubulin-Different-Phenotype (%),[7],4%
same,Total Cell Count,[7],375
same,Population Apoptotic (%),[8],31%
same,Population Fragmented Nuclei (%),[8],6%
same,Population Healthy Nuclei (%),[8],49%
same,Population Hoechst High Intensity Objects (%),[8],2%
same,Population Membrane Permeable-Phenotype (%),[8],0%
same,Population Mitochondria Different-Phenotype (%),[8],21%
same,Population Mitotic Cells (%),[8],68%
same,Population Normal (%),[8],97%
same,Population Pyknosed Nuclei (%),[8],44%
same,Population Tubulin-Different-Phenotype (%),[8],5%
same,Total Cell Count,[8],233
same,Population Apoptotic (%),[9],48%
same,Population Fragmented Nuclei (%),[9],29%
same,Population Healthy Nuclei (%),[9],34%
same,Population Hoechst High Intensity Objects (%),[9],9%
same,Population Membrane Permeable-Phenotype (%),[9],1%
same,Population Mitochondria Different-Phenotype (%),[9],24%
same,Population Mitotic Cells (%),[9],51%
same,Population Normal (%),[9],90%
same,Population Pyknosed Nuclei (%),[9],36%
same,Population Tubulin-Different-Phenotype (%),[9],24%
same,Total Cell Count,[9],307
same,Population Apoptotic (%),[10],28%
same,Population Fragmented Nuclei (%),[10],25%
same,Population Healthy Nuclei (%),[10],64%
same,Population Hoechst High Intensity Objects (%),[10],2%
same,Population Membrane Permeable-Phenotype (%),[10],8%
same,Population Mitochondria Different-Phenotype (%),[10],4%
same,Population Mitotic Cells (%),[10],71%
same,Population Normal (%),[10],97%
same,Population Pyknosed Nuclei (%),[10],10%
same,Population Tubulin-Different-Phenotype (%),[10],10%
same,Total Cell Count,[10],336
same,Population Apoptotic (%),[11],60%
same,Population Fragmented Nuclei (%),[11],16%
same,Population Healthy Nuclei (%),[11],34%
same,Population Hoechst High Intensity Objects (%),[11],9%
same,Population Mitochondria Different-Phenotype (%),[11],45%
same,Population Mitotic Cells (%),[11],39%
same,Population Normal (%),[11],90%
same,Population Pyknosed Nuclei (%),[11],48%
same,Population Tubulin-Different-Phenotype (%),[11],6%
same,Total Cell Count,[11],330
same,Population Apoptotic (%),[12],56%
same,Population Fragmented Nuclei (%),[12],4%
same,Population Healthy Nuclei (%),[12],47%
same,Population Hoechst High Intensity Objects (%),[12],3%
same,Population Membrane Permeable-Phenotype (%),[12],1%
same,Population Mitochondria Different-Phenotype (%),[12],10%
same,Population Mitotic Cells (%),[12],43%
same,Population Normal (%),[12],96%
same,Population Pyknosed Nuclei (%),[12],47%
same,Population Tubulin-Different-Phenotype (%),[12],8%
same,Total Cell Count,[12],219
